{"source": "ChEMBL document CHEMBL4342497", "about": "“Design, Synthesis, and Conformation-Activity Study of Unnatural Bridged Bicyclic Depsipeptides as Highly Potent Hypoxia Inducible Factor-1 Inhibitors and Antitumor Agents” (J Med Chem, 2020)", "key": {"MCF7 [1]": {"test_system": "MCF7", "experiment": "Cytotoxicity against human MCF7 cells assessed as reduction in cell viability incubated for 24 hrs by MTT assay", "assay_type": "functional, cell-based", "conditions": "MCF7, 24 h", "in_short": "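MCF-7 cells seeded at 8.0×10^3 per well and treated with compound for 24 h. MTT 0.5 mg/mL added for 4 h at 37 °C after medium exchange, then DMSO lysis and absorbance at 570 nm. IC50 as mean ± SD, n = 3.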"}, "[2]": {"experiment": "Retardation factor of the compound"}, "[3]": {"experiment": "Inhibition of HIF1 (unknown origin) expressed in HEK293 cells assessed as reduction in hypoxia-induced HIF1 activation pre-incubated for 1 hrs before hypoxia exposure for 24 hrs by luciferase reporter gene assay", "assay_type": "cell-based", "conditions": "Homo sapiens", "in_short": "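HEK293 cells stably carrying HRE reporter plasmid p2.1, seeded at 8.0×10^4 per well and grown 24 h in normoxia. Medium changed to fresh medium with 0.25% DMSO and a range of compound concentrations for 1 h, then 24 h at 1% O2 or normoxia. Luciferase activity normalised to protein content. IC50 as mean ± SD, n = 3.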"}, "[4]": {"experiment": "Binding affinity to synthetic d(ACGTAGAACGT) dsDNA assessed as melting temperature at 2.5 uM by SYBR green I dye dependent differential scanning fluorimetry based thermal denaturation method (reference value: 44.2 +/- 1.0 degC)"}, "MCF7 [5]": {"test_system": "MCF7", "experiment": "Cytotoxicity against human MCF7 cells assessed as reduction in cell viability incubated for 72 hrs by MTT assay", "assay_type": "functional, cell-based", "conditions": "MCF7, 72 h", "in_short": "(§1)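 Cells seeded overnight at 3.0×10^3 (A549), 5.0×10^3 (HT29) or 4.0×10^3 (MCF-7, MDA-MB-231) per well, then exposed to compound for 72 h. Medium replaced, MTT 0.5 mg/mL added for 4 h at 37 °C, cells lysed in DMSO, absorbance read at 570 nm. IC50 as mean ± SD, n = 3. Final DMSO below 1.0%.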"}, "MCF7 [6]": {"test_system": "MCF7", "experiment": "Inhibition of hypoxia-induced HIF1 protein expression in human MCF7 cells incubated for 16 hrs by Western blot analysis", "assay_type": "functional, cell-based", "in_short": "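MCF-7 cells (2.5×10^6 per 100 mm dish) exposed to several compound concentrations for 16 h under 20% or 1% O2. Lysates run on 8% SDS-PAGE and blotted to nitrocellulose. Blocked in 5% milk, probed with anti-HIF-1α (1:1000) and β-actin (1:3000), then HRP secondary. Detected by chemiluminescence.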"}, "[7]": {"experiment": "Inhibition of HIF1 (unknown origin) expressed in HEK293 cells assessed as reduction in hypoxia-induced HIF1 activation by luciferase reporter gene assay", "assay_type": "cell-based", "conditions": "Homo sapiens", "in_short": "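HEK293 clone stably carrying the p2.1 HRE-luciferase reporter, seeded at 8.0×10^4 cells/well and grown 24 h under normoxia. Cells were given fresh medium containing 0.25% DMSO and a range of compound concentrations for 1 h, then held under hypoxia (1% O2) or normoxia for 24 h. Luciferase activity was measured with a kit and normalised to protein content. IC50 reported as mean ± SD, n = 3.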"}, "HT-29": {"test_system": "HT-29", "experiment": "Cytotoxicity against human HT-29 cells assessed as reduction in cell viability incubated for 72 hrs by MTT assay", "assay_type": "functional, cell-based", "conditions": "HT-29, 72 h", "in_short": "as §1"}, "MCF7 [8]": {"test_system": "MCF7", "experiment": "Cytotoxicity against human MCF7 cells assessed as reduction in cell viability", "assay_type": "functional, cell-based", "in_short": "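MTT viability assay. For the 72 h format, cells were plated overnight at 4.0×10^3 cells/well and then exposed to compounds for 72 h. For the 24 h screening format, cells were plated at 8.0×10^3 cells/well and exposed for 24 h. Medium was then refreshed, MTT was added at 0.5 mg/mL for 4 h at 37 °C, and cells were lysed in DMSO. Absorbance was read at 570 nm. IC50 reported as mean ± SD, n = 3.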"}, "MDA-MB-231": {"test_system": "MDA-MB-231", "experiment": "Cytotoxicity against human MDA-MB-231 cells assessed as reduction in cell viability incubated for 72 hrs by MTT assay", "assay_type": "functional, cell-based", "conditions": "MDA-MB-231, 72 h", "in_short": "as §1"}, "A549": {"test_system": "A549", "experiment": "Cytotoxicity against human A549 cells assessed as reduction in cell viability incubated for 72 hrs by MTT assay", "assay_type": "functional, cell-based", "conditions": "A549, 72 h", "in_short": "as §1"}, "[9]": {"experiment": "Binding affinity to synthetic 5'-FAM-CCCTACGTATATGAAAATATACGTAGGG-BHQ1-3' dsDNA assessed as melting temperature at 2.5 uM by SYBR green I dye dependent differential scanning fluorimetry based thermal denaturation method (reference value: 70.7 +/- 0.0 degC)"}, "MCF7 [10]": {"test_system": "MCF7", "experiment": "Inhibition of hypoxia-induced HIF1 mRNA expression in human MCF7 cells incubated for 16 hrs by RT-PCR analysis", "assay_type": "functional, cell-based"}}, "note": "The source made the active and inactive calls. The rule behind the calls is not given here.", "data": [{"smiles": "CSC[C@H]1C(=O)N(C)[C@@H](C(C)C)C(=O)OC[C@@H](NC(=O)c2cnc3ccccc3n2)C(=O)N[C@@H](C)C(=O)N(C)[C@@H](CSC)C(=O)N(C)[C@@H](C(C)C)C(=O)OC[C@@H](NC(=O)c2cnc3ccccc3n2)C(=O)N[C@@H](C)C(=O)N1C", "values": [{"measurement": "IC50", "setting": "MCF7 [1]", "result": 4300, "unit": "nM"}, {"measurement": "Rm", "setting": "[2]", "result": 0.34}, {"measurement": "IC50", "setting": "[3]", "result": 222, "unit": "nM"}]}, {"smiles": "CC(C)[C@H]1C(=O)OC[C@@H](NC(=O)c2nc3ccccc3cc2O)C(=O)N[C@@H](C)C(=O)N(C)[C@H]2C/C=C\\C[C@@H](C(=O)N1C)N(C)C(=O)[C@H](C)NC(=O)[C@H](NC(=O)c1nc3ccccc3cc1O)COC(=O)[C@H](C(C)C)N(C)C2=O", "values": [{"measurement": "Tm", "setting": "[4]", "result": 54.3, "unit": "°C"}, {"measurement": "IC50", "setting": "MCF7 [5]", "result": 0.22, "unit": "nM"}, {"measurement": "Rm", "setting": "[2]", "result": 0.52}, {"measurement": "IC50", "setting": "[3]", "result": 0.09, "unit": "nM"}, {"measurement": "inhibition", "setting": "MCF7 [6]", "result": "Dose-dependent effect"}]}, {"smiles": "CC(C)[C@H]1C(=O)OC[C@@H](NC(=O)c2cnc3ccccc3n2)C(=O)N[C@@H](C)C(=O)N(C)[C@H]2CSSC[C@@H](C(=O)N1C)N(C)C(=O)[C@H](C)NC(=O)[C@H](NC(=O)c1cnc3ccccc3n1)COC(=O)[C@H](C(C)C)N(C)C2=O", "note": "[TRIOSTIN]", "values": [{"measurement": "IC50", "setting": "MCF7 [1]", "result": 2000, "unit": "nM"}, {"measurement": "IC50", "setting": "[7]", "result": 26.9, "unit": "nM"}, {"measurement": "IC50", "setting": "HT-29", "result": 340, "unit": "nM"}, {"measurement": "IC50", "setting": "MCF7 [8]", "result": 4100, "unit": "nM"}, {"measurement": "Tm", "setting": "[4]", "result": 47.2, "unit": "°C"}, {"measurement": "IC50", "setting": "MCF7 [5]", "result": 212, "unit": "nM"}, {"measurement": "IC50", "setting": "MDA-MB-231", "result": 178, "unit": "nM"}, {"measurement": "IC50", "setting": "A549", "result": 322, "unit": "nM"}, {"measurement": "Rm", "setting": "[2]", "result": 0.15}, {"measurement": "Tm", "setting": "[9]", "result": 78, "unit": "°C"}, {"measurement": "IC50", "setting": "[3]", "result": 26.9, "unit": "nM"}]}, {"smiles": "CC(C)[C@@H]1C(=O)OC[C@H](NC(=O)c2cnc3ccccc3n2)C(=O)N[C@H](C)C(=O)N(C)[C@@H]2CSSC[C@H](C(=O)N1C)N(C)C(=O)[C@@H](C)NC(=O)[C@@H](NC(=O)c1cnc3ccccc3n1)COC(=O)[C@@H](C(C)C)N(C)C2=O", "values": [{"measurement": "IC50", "setting": "MCF7 [1]", "result": "> 100000", "unit": "nM"}, {"measurement": "inhibition", "setting": "MCF7 [10]", "result": "inactive"}, {"measurement": "Rm", "setting": "[2]", "result": 0.15}, {"measurement": "IC50", "setting": "[3]", "result": "> 100000", "unit": "nM"}, {"measurement": "inhibition", "setting": "MCF7 [6]", "result": "inactive"}]}, {"smiles": "CSC1SC[C@H]2C(=O)N(C)[C@@H](C(C)C)C(=O)OC[C@@H](NC(=O)c3cnc4ccccc4n3)C(=O)N[C@@H](C)C(=O)N(C)[C@@H]1C(=O)N(C)[C@@H](C(C)C)C(=O)OC[C@@H](NC(=O)c1cnc3ccccc3n1)C(=O)N[C@@H](C)C(=O)N2C", "note": "(some centres not stated)", "values": [{"measurement": "IC50", "setting": "MCF7 [1]", "result": 5.5, "unit": "nM"}, {"measurement": "IC50", "setting": "[7]", "result": 0.35, "unit": "nM"}, {"measurement": "IC50", "setting": "HT-29", "result": 3.5, "unit": "nM"}, {"measurement": "inhibition", "setting": "MCF7 [10]", "result": "inactive"}, {"measurement": "IC50", "setting": "MCF7 [8]", "result": 5.5, "unit": "nM"}, {"measurement": "Tm", "setting": "[4]", "result": 55.8, "unit": "°C"}, {"measurement": "IC50", "setting": "MCF7 [5]", "result": 2, "unit": "nM"}, {"measurement": "IC50", "setting": "MDA-MB-231", "result": 2.3, "unit": "nM"}, {"measurement": "IC50", "setting": "A549", "result": 4.7, "unit": "nM"}, {"measurement": "Rm", "setting": "[2]", "result": 0.28}, {"measurement": "Tm", "setting": "[9]", "result": 81.6, "unit": "°C"}, {"measurement": "IC50", "setting": "[3]", "result": 0.35, "unit": "nM"}]}, {"smiles": "CC(C)[C@H]1C(=O)OC[C@@H](NC(=O)CNC(=O)c2cnc3ccccc3n2)C(=O)N[C@@H](C)C(=O)N(C)[C@H]2CSSC[C@@H](C(=O)N1C)N(C)C(=O)[C@H](C)NC(=O)[C@H](NC(=O)CNC(=O)c1cnc3ccccc3n1)COC(=O)[C@H](C(C)C)N(C)C2=O", "values": [{"measurement": "IC50", "setting": "MCF7 [1]", "result": 13600, "unit": "nM"}, {"measurement": "Rm", "setting": "[2]", "result": -0.05}, {"measurement": "IC50", "setting": "[3]", "result": "> 100000", "unit": "nM"}]}, {"smiles": "CC[C@H](C)[C@H]1C(=O)OC[C@@H](NC(=O)c2cnc3ccccc3n2)C(=O)N[C@@H](C)C(=O)N(C)[C@H]2CSSC[C@@H](C(=O)N1C)N(C)C(=O)[C@H](C)NC(=O)[C@H](NC(=O)c1cnc3ccccc3n1)COC(=O)[C@H](C(C)C)N(C)C2=O", "values": [{"measurement": "IC50", "setting": "MCF7 [1]", "result": 4100, "unit": "nM"}, {"measurement": "Rm", "setting": "[2]", "result": 0.39}, {"measurement": "IC50", "setting": "[3]", "result": 55.5, "unit": "nM"}]}, {"smiles": "CC(C)[C@H]1C(=O)OC[C@@H](NC(=O)c2cnc3ccccc3n2)C(=O)N[C@@H](C)C(=O)N(C)[C@H]2CSC[C@@H](C(=O)N1C)N(C)C(=O)[C@H](C)NC(=O)[C@H](NC(=O)c1cnc3ccccc3n1)COC(=O)[C@H](C(C)C)N(C)C2=O", "values": [{"measurement": "IC50", "setting": "HT-29", "result": 16.2, "unit": "nM"}, {"measurement": "IC50", "setting": "MCF7 [5]", "result": 9.7, "unit": "nM"}, {"measurement": "IC50", "setting": "MDA-MB-231", "result": 8, "unit": "nM"}, {"measurement": "IC50", "setting": "A549", "result": 16.2, "unit": "nM"}, {"measurement": "Rm", "setting": "[2]", "result": 0.2}, {"measurement": "IC50", "setting": "[3]", "result": 2.4, "unit": "nM"}, {"measurement": "inhibition", "setting": "MCF7 [6]", "result": "Dose-dependent effect"}]}, {"smiles": "CC[C@H](C)[C@H]1C(=O)OC[C@@H](NC(=O)c2cnc3ccccc3n2)C(=O)N[C@@H](C)C(=O)N(C)[C@H]2CSSC[C@@H](C(=O)N1C)N(C)C(=O)[C@H](C)NC(=O)[C@H](NC(=O)c1cnc3ccccc3n1)COC(=O)[C@H]([C@@H](C)CC)N(C)C2=O", "values": [{"measurement": "IC50", "setting": "MCF7 [1]", "result": 4000, "unit": "nM"}, {"measurement": "Rm", "setting": "[2]", "result": 0.45}, {"measurement": "IC50", "setting": "[3]", "result": 60, "unit": "nM"}]}]}
